According to ChEMBL document CHEMBL5260840 (J Med Chem, 2019):

Assays:
[1] = molecular target: T1, von Hippel-Lindau disease tumor suppressor/Bromodomain-containing protein 7 (Homo sapiens) (UniProt Q9NPI1+P40337); assay: PROTAC activity at VHL/BRD7 in human HeLa cells assessed as protein degradation at 1 uM incubated for 4 hrs by Western blot analysis relative to control; format: cell-based
[2] = molecular target: T1, von Hippel-Lindau disease tumor suppressor/Bromodomain-containing protein 7 (Homo sapiens); assay: PROTAC activity at VHL/BRD7 in human HeLa cells assessed as remaining BRD7 protein level at 1 uM incubated for 4 hrs by Western blot analysis relative to control; format: cell-based
[3] = molecular target: T2, von Hippel-Lindau disease tumor suppressor/Bromodomain-containing protein 9 (Homo sapiens) (UniProt Q9H8M2+P40337); assay: PROTAC activity at VHL/BRD9 in human HeLa cells assessed as protein degradation at 1 uM incubated for 4 hrs by Western blot analysis relative to control; format: cell-based
In short: (§1)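 HeLa cells treated with compound for the stated time before harvest; BRD9, BRD7 and β-actin detected by Western blot with β-actin loading control; band intensities quantified.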

[4] = molecular target: T3, Von Hippel-Lindau disease tumor suppressor/Elongin B/Elongin C (Homo sapiens) (UniProt P40337+Q15370+Q15369); assay: Binding affinity to 6His-tagged human VHL/ElonginC/ElonginB expressed in Escherichia coli BL21 (DE3) cells assessed as change in enthalpy by ITC analysis
[5] = molecular target: T3, Von Hippel-Lindau disease tumor suppressor/Elongin B/Elongin C (Homo sapiens); assay: Negative co-operative binding affinity to 6His-tagged human VHL/ElonginC/ElonginB expressed in Escherichia coli BL21 (DE3) cells assessed as total gibb's free energy change in the presence of BRD9-BD as complex with compound by ITC analysis
[6] = molecular target: T4, Bromodomain-containing protein 9 (Homo sapiens) (UniProt Q9H8M2); assay: Binding affinity to 6His-tagged human BRD9 bromodomain (134 to 239 residues) expressed in Escherichia coli BL21 (DE3) cells assessed as change in entropy by ITC analysis
T4 sequence (whole entry): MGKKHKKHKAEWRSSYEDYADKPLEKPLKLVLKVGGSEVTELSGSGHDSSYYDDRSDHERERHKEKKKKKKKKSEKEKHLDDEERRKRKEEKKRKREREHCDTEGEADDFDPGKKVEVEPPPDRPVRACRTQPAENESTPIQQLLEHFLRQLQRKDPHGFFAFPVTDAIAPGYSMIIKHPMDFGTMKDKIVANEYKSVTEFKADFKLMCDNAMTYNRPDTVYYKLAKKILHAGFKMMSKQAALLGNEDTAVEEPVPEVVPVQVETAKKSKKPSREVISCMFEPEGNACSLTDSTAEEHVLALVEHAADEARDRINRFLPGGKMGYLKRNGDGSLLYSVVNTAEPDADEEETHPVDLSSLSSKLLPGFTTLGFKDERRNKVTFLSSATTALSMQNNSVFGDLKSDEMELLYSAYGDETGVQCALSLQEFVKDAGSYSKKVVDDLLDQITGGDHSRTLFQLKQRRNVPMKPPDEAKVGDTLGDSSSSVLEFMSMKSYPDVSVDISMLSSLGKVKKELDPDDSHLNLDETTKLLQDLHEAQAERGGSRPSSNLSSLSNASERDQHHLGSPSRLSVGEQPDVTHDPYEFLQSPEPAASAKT

[7] = molecular target: T3, Von Hippel-Lindau disease tumor suppressor/Elongin B/Elongin C (Homo sapiens); assay: Negative co-operative binding affinity to 6His-tagged human VHL/ElonginC/ElonginB expressed in Escherichia coli BL21 (DE3) cells assessed as change in enthalpy in the presence of BRD9-BD as complex with compound by ITC analysis
[8] = molecular target: T4, Bromodomain-containing protein 9 (Homo sapiens); assay: Binding affinity to 6His-tagged human BRD9 bromodomain (134 to 239 residues) expressed in Escherichia coli BL21 (DE3) cells assessed as change in enthalpy by ITC analysis
[9] = molecular target: T1, von Hippel-Lindau disease tumor suppressor/Bromodomain-containing protein 7 (Homo sapiens); assay: PROTAC activity at VHL/BRD7 in human HeLa cells assessed as remaining BRD7 protein level at 1 uM incubated for 16 hrs by Western blot analysis relative to control; format: cell-based
[10] = molecular target: T1, von Hippel-Lindau disease tumor suppressor/Bromodomain-containing protein 7 (Homo sapiens); assay: PROTAC activity at VHL/BRD7 in human HeLa cells assessed as protein degradation at 1 uM incubated for 16 hrs by Western blot analysis relative to control; format: cell-based
[11] = molecular target: T3, Von Hippel-Lindau disease tumor suppressor/Elongin B/Elongin C (Homo sapiens); assay: Negative co-operative binding affinity to 6His-tagged human VHL/ElonginC/ElonginB expressed in Escherichia coli BL21 (DE3) cells assessed as change in entropy in the presence of BRD9-BD as complex with compound by ITC analysis
[12] = molecular target: T3, Von Hippel-Lindau disease tumor suppressor/Elongin B/Elongin C (Homo sapiens); assay: Binding affinity to 6His-tagged human VHL/ElonginC/ElonginB expressed in Escherichia coli BL21 (DE3) cells assessed as change in entropy by ITC analysis
[13] = molecular target: T3, Von Hippel-Lindau disease tumor suppressor/Elongin B/Elongin C (Homo sapiens); assay: Co-operative binding affinity to 6His-tagged human VHL/ElonginC/ElonginB expressed in Escherichia coli BL21 (DE3) cells assessed as maximal intensity in the presence of BRD9-BD as complex with compound incubated for 1 hrs by AlphaLISA proximity assay
[14] = molecular target: T2, von Hippel-Lindau disease tumor suppressor/Bromodomain-containing protein 9 (Homo sapiens); assay: PROTAC activity at VHL/BRD9 in human HeLa cells assessed as remaining BRD9 protein level at 1 uM incubated for 16 hrs by Western blot analysis relative to control; format: cell-based; in short: as §1
[15] = molecular target: T4, Bromodomain-containing protein 9 (Homo sapiens); assay: Binding affinity to 6His-tagged human BRD9 bromodomain (134 to 239 residues) expressed in Escherichia coli BL21 (DE3) cells assessed as gibbs free energy change by ITC analysis
[16] = molecular target: T2, von Hippel-Lindau disease tumor suppressor/Bromodomain-containing protein 9 (Homo sapiens); assay: PROTAC activity at VHL/BRD9 in human HeLa cells assessed as protein degradation at 1 uM incubated for 16 hrs by Western blot analysis relative to control; format: cell-based; in short: as §1

T2 sequence (P40337 whole entry, looked up, one chain of several): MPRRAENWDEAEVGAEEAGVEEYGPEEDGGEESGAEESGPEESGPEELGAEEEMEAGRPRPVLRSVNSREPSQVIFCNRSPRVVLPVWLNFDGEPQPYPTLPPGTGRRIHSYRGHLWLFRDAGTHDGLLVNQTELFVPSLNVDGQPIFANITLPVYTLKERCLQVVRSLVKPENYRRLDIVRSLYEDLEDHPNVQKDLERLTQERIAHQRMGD
T1 sequence (P40337 whole entry, looked up): as the sequence (P40337 whole entry, looked up, one chain of several) above
T1 sequence (Q9NPI1 whole entry, looked up): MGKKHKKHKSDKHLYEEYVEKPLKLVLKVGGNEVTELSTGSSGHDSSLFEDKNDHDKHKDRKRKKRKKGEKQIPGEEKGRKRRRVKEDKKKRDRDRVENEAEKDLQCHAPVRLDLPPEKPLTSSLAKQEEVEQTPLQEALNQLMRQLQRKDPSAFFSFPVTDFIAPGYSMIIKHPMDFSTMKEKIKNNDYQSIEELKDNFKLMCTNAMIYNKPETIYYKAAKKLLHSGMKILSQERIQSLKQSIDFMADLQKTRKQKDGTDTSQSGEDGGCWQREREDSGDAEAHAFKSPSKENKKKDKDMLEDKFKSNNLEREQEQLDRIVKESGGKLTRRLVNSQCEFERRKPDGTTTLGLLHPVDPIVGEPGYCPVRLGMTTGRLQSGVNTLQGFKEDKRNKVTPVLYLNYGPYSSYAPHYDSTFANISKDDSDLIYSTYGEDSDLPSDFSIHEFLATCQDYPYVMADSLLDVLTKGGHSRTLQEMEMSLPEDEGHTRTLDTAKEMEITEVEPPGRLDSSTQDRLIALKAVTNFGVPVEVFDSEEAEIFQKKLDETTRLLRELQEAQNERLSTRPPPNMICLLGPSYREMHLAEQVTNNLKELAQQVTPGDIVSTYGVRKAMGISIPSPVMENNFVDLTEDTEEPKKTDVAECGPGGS
T3 sequence (P40337 whole entry, looked up): as the sequence (P40337 whole entry, looked up, one chain of several) above
T3 sequence (Q15369 whole entry, looked up): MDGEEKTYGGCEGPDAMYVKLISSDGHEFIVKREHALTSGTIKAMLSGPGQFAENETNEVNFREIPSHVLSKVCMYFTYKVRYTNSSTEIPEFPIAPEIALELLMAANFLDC
T3 sequence (Q15370 whole entry, looked up): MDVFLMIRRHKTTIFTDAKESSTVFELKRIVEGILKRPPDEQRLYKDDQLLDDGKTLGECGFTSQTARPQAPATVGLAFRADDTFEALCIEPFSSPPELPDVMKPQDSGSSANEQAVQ

SMILES: COc1cc(-c2cn(C)c(=O)c3cnccc23)cc(OC)c1CN1CCN(CCOCCOCC(=O)N[C@H](C(=O)N2C[C@H](O)C[C@H]2C(=O)NCc2ccc(-c3scnc3C)cc2)C(C)(C)C)CC1
- Activity [1]: 20%
- Activity [2]: 68%
- Activity [3]: 20%
- deltaH [4]: -15.2 kcal/mol
- deltaG [5]: -20.4 kcal/mol
- -TdeltaS [6]: 1.8 kcal/mol
- deltaH [7]: -6.4 kcal/mol
- deltaH [8]: -12.5 kcal/mol
- Activity [9]: 83%
- Activity [10]: 30%
- -TdeltaS [11]: -3.3 kcal/mol
- -TdeltaS [12]: 4.9 kcal/mol
- Activity [13]: 1 10^6No_unit
- Activity [14]: 70%
- deltaG [15]: -10.7 kcal/mol
- Activity [16]: 30%
